Assay results pooled from the literature.
Protocols differ between the studies behind these lines.
Target: Phosphatidylinositol 4,5-bisphosphate 3-kinase catalytic subunit delta isoform (PIK3CD, Homo sapiens, UniProt O00329)
Residues used in one study (O00329 1-1044): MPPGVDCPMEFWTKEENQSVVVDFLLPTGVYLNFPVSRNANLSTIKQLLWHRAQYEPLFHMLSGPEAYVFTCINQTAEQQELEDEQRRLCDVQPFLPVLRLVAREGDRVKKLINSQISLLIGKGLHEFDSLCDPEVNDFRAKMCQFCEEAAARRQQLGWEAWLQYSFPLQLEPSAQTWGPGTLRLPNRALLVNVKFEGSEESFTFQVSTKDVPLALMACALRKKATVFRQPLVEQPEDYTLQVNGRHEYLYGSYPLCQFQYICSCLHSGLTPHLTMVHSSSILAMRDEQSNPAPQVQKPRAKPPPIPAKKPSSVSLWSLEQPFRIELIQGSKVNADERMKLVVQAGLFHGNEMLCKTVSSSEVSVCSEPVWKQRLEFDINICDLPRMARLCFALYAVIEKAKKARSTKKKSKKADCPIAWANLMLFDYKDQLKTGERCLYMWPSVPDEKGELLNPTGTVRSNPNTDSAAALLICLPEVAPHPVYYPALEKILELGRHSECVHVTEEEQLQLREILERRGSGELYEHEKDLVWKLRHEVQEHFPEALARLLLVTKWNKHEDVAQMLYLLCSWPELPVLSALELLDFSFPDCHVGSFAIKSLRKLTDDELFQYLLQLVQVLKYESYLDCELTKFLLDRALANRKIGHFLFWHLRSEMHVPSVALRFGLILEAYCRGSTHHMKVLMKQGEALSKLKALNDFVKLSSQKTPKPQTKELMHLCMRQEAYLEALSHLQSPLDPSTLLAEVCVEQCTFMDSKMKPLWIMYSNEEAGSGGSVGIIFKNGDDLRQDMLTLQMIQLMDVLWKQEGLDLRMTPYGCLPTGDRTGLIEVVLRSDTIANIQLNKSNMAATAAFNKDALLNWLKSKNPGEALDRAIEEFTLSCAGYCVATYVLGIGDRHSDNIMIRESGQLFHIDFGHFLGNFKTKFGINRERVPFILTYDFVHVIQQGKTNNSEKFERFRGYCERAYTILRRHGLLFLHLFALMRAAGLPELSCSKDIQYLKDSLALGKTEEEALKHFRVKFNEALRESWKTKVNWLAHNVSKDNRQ

| Structure (SMILES) | effect on | mode | technique | tested at | endpoint | value |
| --- | --- | --- | --- | --- | --- | --- |
| Cc1ccc(C(=O)Nc2ccc(CN3CCN(C)CC3)c(C(F)(F)F)c2)cc1C#Cc1cnc2cccnn12 | enzyme activity | inhibitor | – | 23.5 nM | remaining activity | 83% |
| O=C(CSc1nc2nccnc2c(=O)n1CCc1ccccc1)Nc1ccccc1 | enzyme activity | inhibitor | – | 10 µM | inhibition | < 20% |
| Nc1ncnc2occ(-c3ccc(NC(=O)Nc4cc(C(F)(F)F)ccc4F)cc3)c12 | cell-free assay | inhibitor | – | 20 µM | remaining signal | 69% |
| CC(C)(O)c1cncc(-c2nc3ccc(F)cc3n2C2CC2)c1 | cell-free assay | – | competition with immobilised ligand | 1 µM | remaining binding | 100% |
| Cc1ccc(C(=O)NCc2ccsc2)cc1C#Cc1cn(C(C)C)c2ncnc(N)c12 | enzyme activity | inhibitor | – | 1 µM | activity vs control | 98% |
| CC(C)CCn1c(SCC(=O)Nc2ccccc2C(F)(F)F)nc2nccnc2c1=O | enzyme activity | inhibitor | – | 10 µM | inhibition | < 20% |
| CO[C@@H](C)c1c(Nc2ccc([C@@H](N(C)C(=O)C3CCS(=O)(=O)CC3)C(F)(F)F)cc2)cnc2cc(Cl)nn12 | cell-free assay | – | competition with immobilised ligand | 1 µM | remaining binding | 87% |
| CN(CCCC(F)(F)F)c1nccc(-c2cnn3ncccc23)n1 | binding | – | – | 1 µM | remaining binding | 100% |
| CS(=O)(=O)Nc1cc(-c2ccc3ncnc(Nc4ccc(F)c(Cl)c4)c3c2)cnc1Cl | enzyme activity | inhibitor | FRET | 10 µM | inhibition | 90 to 100% |
